# Experimental data from ChEMBL document CHEMBL4477183, “Antimicrobial Peptide from the Wild Bee Hylaeus signatus Venom and Its Analogues: Structure-Activity Study and Synergistic Effect with Antibiotics” (J Nat Prod, 2016).
# Non-standard residues stand in square brackets, D forms with d. Residues, ends and D or L forms follow the SMILES beside them.
# Legend:
# Staphylococcus aureus [1] = test: Antimicrobial activity against Staphylococcus aureus clinical isolates from university hospital in Motol assessed as reduction in bacterial growth after 20 hrs by drop diffusion test; type: functional
# Escherichia coli = test: Antimicrobial activity against Escherichia coli assessed as reduction in bacterial growth after 20 hrs by […]; type: functional
# How it was run: (§1)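 Broth microdilution in LB (YPG for C. albicans) with 2-fold serial dilutions, final 0.1–100 μM. Mid-log cells grown 3–5 h at 37 °C were added at about 5 × 10^5 cfu/mL, then incubated 20 h at 37 °C with shaking. A540 was read every 15 min to build growth curves. Medium with cells served as growth control; at least three runs in duplicate.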
# Pseudomonas aeruginosa [2] = test: Antimicrobial activity against Pseudomonas aeruginosa 5482 assessed as reduction in bacterial growth after 20 hrs […]; type: functional; settings: Pseudomonas aeruginosa, 5482, 20 h; how it was run: as §1
# Pseudomonas aeruginosa [3] = test: Antimicrobial activity against Pseudomonas aeruginosa clinical isolates assessed as reduction in bacterial growth after 20 hrs by […]; type: functional; how it was run: as §1
# [4] = Hemolytic activity in human type RBC after 1 hr; type: ADME, cell-based, Erythrocyte; settings: red blood cells (erythrocytes), read-out: LC50
# How it was run: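 Peptides at 2.5–400 μM were incubated with a 4% suspension of human erythrocytes in physiological solution for 1 h at 37 °C, then centrifuged at 250g for 5 min; supernatant A540 was read. Saline-treated cells gave 0% lysis and 0.2% Triton X-100 gave 100%. LC50 is the concentration lysing 50% of cells; duplicates in at least two independent experiments.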
# Candida albicans = test: Antifungal activity against Candida albicans assessed as reduction in fungal growth after 20 hrs by […]; type: functional; how it was run: as §1
# Micrococcus luteus = test: Antimicrobial activity against Micrococcus luteus assessed as reduction in bacterial growth after 20 hrs by […]; type: functional; how it was run: as §1
# Bacillus subtilis = test: Antimicrobial activity against Bacillus subtilis assessed as reduction in bacterial growth after 20 hrs by […]; type: functional; how it was run: as §1
# Staphylococcus aureus [5] = test: Antimicrobial activity against Staphylococcus aureus clinical isolates assessed as FIC index in presence of amoxicillin after 20 hrs by drop diffusion test; type: functional
# Pseudomonas aeruginosa [6] = test: Antimicrobial activity against Pseudomonas aeruginosa clinical isolates assessed as FIC index in presence of tetracycline after 20 hrs by drop diffusion test; type: functional
# Pseudomonas aeruginosa [7] = test: Antimicrobial activity against Pseudomonas aeruginosa clinical isolates assessed as FIC index in presence of rifampicin after 20 hrs by drop diffusion test; type: functional
# Staphylococcus aureus [8] = test: Antimicrobial activity against Staphylococcus aureus 6271 assessed as reduction in bacterial growth after 20 hrs by broth microdilution assay; settings: Staphylococcus aureus, 6271, 20 h
# [9] = system: Staphylococcus epidermidis; test: Antimicrobial activity against Staphylococcus epidermidis assessed as reduction in bacterial growth after 20 hrs by broth microdilution assay
# Staphylococcus aureus [10] = test: Antimicrobial activity against Staphylococcus aureus clinical isolates from Liberec regional hospital assessed as reduction in bacterial growth after 20 hrs by broth microdilution assay
Molecule,MIC (Staphylococcus aureus [1]),MIC (Escherichia coli),MIC (Pseudomonas aeruginosa [2]),MIC (Pseudomonas aeruginosa [3]),HC50 at 1 h [4],MIC (Candida albicans),MIC (Micrococcus luteus),MIC (Bacillus subtilis),fractional inhibitory concentration index (FICI) (Staphylococcus aureus [5]),fractional inhibitory concentration index (FICI) (Pseudomonas aeruginosa [6]),fractional inhibitory concentration index (FICI) (Pseudomonas aeruginosa [7]),MIC (Staphylococcus aureus [8]),MIC [9],MIC (Staphylococcus aureus [10])
CC[C@@H](C)[C@@H](NC(=O)CN)C(=O)N[C@H](CC(C)C)C(=O)N[C@H](CO)C(=O)N[C@H](CO)C(=O)N[C@H](CC(C)C)C(=O)N[C@H](CC(C)C)C(=O)N[C@H](CCCCN)C(=O)N[C@H](CCCCN)C(=O)N[C@H](CC(C)C)C(=O)N[C@H](CCCCN)C(=O)N[C@H](CCCCN)C(=O)N[C@@H](C(=O)N[C@@H](C(=O)N[C@H](C)C(=O)N[C@H](CCCCN)C(N)=O)[C@H](C)CC)[C@H](C)CC (H-G[dI][dL][dS][dS][dL][dL][dK][dK][dL][dK][dK][dI][dI][dA][dK]-NH2),6.3 µM,4.5 µM,4.5 µM,9.7 µM,333 µM,9 µM,≤ 3 µM,≤ 7 µM,0.63,0.75,0.3,5.7 µM,3.2 µM,2.6 µM
CC[C@@H](C)[C@@H](NC(=O)CN)C(=O)N[C@H](CC(C)C)C(=O)N[C@H](CO)C(=O)N[C@H](CO)C(=O)N[C@H](CC(C)C)C(=O)N[C@H](Cc1c[nH]c2ccccc12)C(=O)N[C@H](CCCCN)C(=O)N[C@H](CCCCN)C(=O)N[C@H](CC(C)C)C(=O)N[C@H](CCCCN)C(=O)N[C@H](CCCCN)C(=O)N[C@@H](C(=O)N[C@@H](C(=O)N[C@H](C)C(=O)N[C@H](CCCCN)C(N)=O)[C@H](C)CC)[C@H](C)CC (H-G[dI][dL][dS][dS][dL][dW][dK][dK][dL][dK][dK][dI][dI][dA][dK]-NH2),3.2 µM,5 µM,6.7 µM,8.8 µM,191 µM,8 µM,≤ 3 µM,≤ 7 µM,0.73,0.58,0.29,6.3 µM,1.7 µM,2.9 µM
CC[C@@H](C)[C@@H](NC(=O)CN)C(=O)N[C@H](CCSC)C(=O)N[C@H](CO)C(=O)N[C@H](CO)C(=O)N[C@H](CC(C)C)C(=O)N[C@H](CCSC)C(=O)N[C@H](CCCCN)C(=O)N[C@H](CCCCN)C(=O)N[C@H](CC(C)C)C(=O)N[C@H](CCCCN)C(=O)N[C@H](CCCCN)C(=O)N[C@@H](C(=O)N[C@@H](C(=O)N[C@H](C)C(=O)N[C@H](CCCCN)C(N)=O)[C@H](C)CC)[C@H](C)CC (H-G[dI][dM][dS][dS][dL][dM][dK][dK][dL][dK][dK][dI][dI][dA][dK]-NH2),16 µM,6.3 µM,3.2 µM,8.5 µM,> 400 µM,8 µM,≤ 3 µM,≤ 7 µM,0.54,0.67,0.32,13 µM,2.2 µM,7 µM
CC1(C)S[C@@H]2[C@H](NC(=O)[C@H](N)c3ccc(O)cc3)C(=O)N2[C@H]1C(=O)O [AMOXICILLIN],3.5 µM,2.7 µM,> 100 µM,> 100 µM,–,–,–,–,–,–,–,17 µM,35 µM,35 µM
H-GILSSLLKKLKKIIAK-NH2,5 µM,8 µM,5 µM,7.5 µM,284 µM,10 µM,≤ 3 µM,≤ 7 µM,0.69,0.54,0.39,16 µM,1.8 µM,3.8 µM
H-GILSSLLKKLKKWIAK-NH2,4 µM,4 µM,8 µM,21 µM,115 µM,16 µM,≤ 3 µM,≤ 7 µM,0.56,0.63,0.27,8 µM,1.6 µM,2.6 µM
H-GILSSLLKKWKKIIAK-NH2,20 µM,7.5 µM,5 µM,7.1 µM,> 400 µM,11 µM,≤ 3 µM,≤ 7 µM,0.44,0.58,0.42,20 µM,2.7 µM,7.8 µM
